We go through two molecules from PMC4182178 (Oncogene, 2014).

The nature of one series: Toxicity in mice. Conditions: up to a dose of 30 mg/Kg/day for 14 days. Type of series: in vivo.
Another series deals with BCM-2665. Briefly: Mammosphere assay, patient-derived xenograft cells. Type of series: cell-based, human. Conditions: read-out: IC50 Mammosphere assay, Mean ± SEM, n ≥ 2. The method in brief:
(§1)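 Patient-derived breast tumors serially grown in SCID/Beige mouse fat pad were excised, minced, collagenase-digested, mesh-filtered and suspended as single cells in MEGM+. Cells were plated in serum-free, growth-factor-enriched medium in low-attachment plates ± test compound (0/0.1/0.3/1/3/10/100 μM), fed twice weekly, and counted by automated colony counter after 5–12 days. Percent of untreated colony number was fitted for IC50.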
In general terms: Xenograft models place foreign cells or tissue in a host animal.

Another series concerns MCF 10A. Put plainly: Anchorage independent growth. Type of series: cell-based.
The test system of series [1] is Stat3 phosphorylation. Briefly: Phosphoflow assay, G-CSF stimulated Stat3 phosphorylation in Kasumi-1 cells. Conditions: read-out: IC50 G-CSF stimulated Stat3 phosphorylation, Mean ± SEM, n ≥ 2, G-CSF 10 ng/ml 15′. It is filed as cell-based.
The test system of series [2] is MDA-MB-468 tumor xenografts. Put plainly: Human breast cancer cell line xenograft assay, tumor growth. It is filed as in vivo, nude mice. Conditions: 15 mg/Kg body weight/day IP, 21 days; p < 0.05.
Series [3] has as its system Stat3-regulated genes. Briefly: mRNA of Stat3-regulated genes in MDA-MB 468 xenograft tumors. Type of series: in vivo, nude mice. Conditions: 15 mg/Kg; vs vehicle; p<0.05; listed as PL. The procedure, abridged: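 mRNA levels of Stat3-regulated genes were measured by Q-RT-PCR in excised tumors from nude mice bearing subcutaneous MDA-MB-468 xenografts. Mice had been treated i.p. with test compound 15 mg/Kg in DMSO or with vehicle, 5 days/week for 3 weeks. Values were normalized to β-actin and compared against vehicle-treated tumors.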

The test system of another series is MCF-12A. Briefly: Anchorage independent growth. It is filed as cell-based.
For a further series, the system named is ZR-75-1. Put plainly: Anchorage independent growth. Type of series: cell-based.
A further series deals with MDA-MB-231 cells. Put plainly: Anchorage independent growth. Type of series: cell-based, human.
In series [4] the target is glutathione S-transferase pi 1 (GSTP1). Conditions: read-out: IC50 for GSTP1 inhibition; cited from earlier work.
The next series relates to T-47D. Briefly: Anchorage independent growth. It is filed as cell-based, human.
Series [5] has as its system Stat3-regulated genes. Briefly: Quantitative RT-PCR of Stat3-regulated genes in MDA-MB-468 cells. It is filed as cell-based, human. Particulars: 30 μM, 6–8 hr.
The test system of the next series is Hs 578T cells. Put plainly: Anchorage independent growth. Type of series: cell-based, human. Particulars: read-out: IC50 Anchorage independent growth (MTT), Mean ± SEM, n ≥ 2. The procedure, abridged: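 Cells grown in triplicate in ultra-low-attachment 96-well plates in complete DMEM ± test compound (0/0.1/0.3/1/3/10/100 μM) for 48–72 hrs. Viable cells were quantitated by MTT. Relative % viability was calculated as treated ÷ untreated × 100 and plotted against log concentration. IC50 was derived from ≥2 replicate experiments.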

The test system of another series is cleaved caspase 3. Briefly: Cleaved caspase 3 in MDA-MB-468 cells. Type of series: cell-based, human. Particulars: PL 30μM, 12 hrs. The procedure, abridged:
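MDA-MB-468 cells were exposed to 30 μM test compound and sampled over 15 min to 24 h. Cleaved caspase 3 and GAPDH were measured in whole protein by Luminex bead immunoassay. GAPDH-normalized active caspase 3 was expressed as a percentage of the pre-treatment value.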

In series [6] the test system is Stat3 phosphorylation. Put plainly: Constitutive Stat3 phosphorylation in breast cancer cell lines. Conditions: for IC50: read-out: IC50 Constitutive Stat3 phosphorylation, Mean ± SEM, n ≥ 2. Type of series: cell-based, human.
The subject of another series is MC1. Put plainly: Mammosphere assay, patient-derived xenograft cells. Particulars: read-out: IC50 Mammosphere assay, Mean ± SEM, n ≥ 2. It is filed as cell-based, human. The procedure, abridged: as §1
In another series the test system is GFP+ SUM159PT cells. It is filed as cell-based. Conditions: PL 3 and 10 μM. The procedure, abridged: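 SUM159PT cells carrying a lentiviral Stat3-GFP reporter (GFP driven by four M67 repeats) were grown as xenografts in pre-cleared mammary glands of SCID/Beige mice. Excised tumors were digested to single cells and FACS-sorted into GFP+ and GFP− populations. Mammosphere formation efficiency was then assayed in MEGM+ without or with test compound.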

A further series deals with MEF/GFP-Stat3α cells. Put plainly: Anchorage-independent colony growth and MTT viability of MEF/GFP-Stat3α cells. Type of series: cell-based. Particulars: 3μM of PL. The method in brief: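 Stat3−/− MEFs stably expressing GFP-Stat3α were grown under anchorage-independent conditions with increasing doses of test compound, then photographed. Mean colony number from duplicate wells was taken as a percentage of DMSO-treated cells. Viability by MTT was also expressed relative to DMSO-treated cells. IC50 values were fitted against log concentration.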

The subject of another series is MDA-MB-468 cells. Put plainly: Anchorage independent growth. It is filed as cell-based, human.
Another series deals with Sum159PT. Briefly: Anchorage independent growth. It is filed as cell-based.
A further series relates to MDA-MB-453. Put plainly: Anchorage independent growth. It is filed as cell-based.
In another series the test system is MCF-7. Briefly: Anchorage independent growth. Type of series: cell-based, human.
A further series concerns the target GFP-Stat3α (Homo sapiens, UniProt P40763). Type of series: cell-based.
Where [7] appears, read: read-out: Anchorage independent Growth IC50, 80 hrs, no sensitivity taken as 100 μM.
The mark [8] stands for this setting: read-out: Anchorage Independent Growth IC50, 16 hrs.
Setting [9] is: read-out: Anchorage independent Growth IC50, 80 hrs.

Where two headings read alike, the source gives them in different places. Where only a bound is given, the exact number is not on record here.

GFP-Stat3α, sequence (P40763 whole entry): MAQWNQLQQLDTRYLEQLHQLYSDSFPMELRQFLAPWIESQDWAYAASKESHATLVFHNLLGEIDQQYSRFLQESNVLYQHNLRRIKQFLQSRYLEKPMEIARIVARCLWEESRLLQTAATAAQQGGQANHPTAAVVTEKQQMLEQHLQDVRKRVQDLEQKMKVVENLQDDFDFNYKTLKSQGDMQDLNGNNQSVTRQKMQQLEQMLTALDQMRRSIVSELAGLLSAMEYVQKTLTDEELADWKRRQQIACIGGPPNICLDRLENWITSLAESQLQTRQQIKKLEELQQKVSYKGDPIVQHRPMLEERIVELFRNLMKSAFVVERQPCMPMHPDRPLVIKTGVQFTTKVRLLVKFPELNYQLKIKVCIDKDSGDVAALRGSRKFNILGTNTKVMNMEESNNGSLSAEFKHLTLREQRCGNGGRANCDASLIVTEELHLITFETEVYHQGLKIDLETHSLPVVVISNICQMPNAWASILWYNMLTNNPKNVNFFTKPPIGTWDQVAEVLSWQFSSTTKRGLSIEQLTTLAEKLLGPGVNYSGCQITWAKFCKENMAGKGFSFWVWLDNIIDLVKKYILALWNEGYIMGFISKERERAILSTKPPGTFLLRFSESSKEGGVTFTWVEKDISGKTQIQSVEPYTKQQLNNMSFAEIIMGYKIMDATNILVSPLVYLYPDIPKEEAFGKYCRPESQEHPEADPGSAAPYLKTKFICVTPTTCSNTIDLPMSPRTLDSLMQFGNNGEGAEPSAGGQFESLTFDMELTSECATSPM

Take `COc1cc(/C=C/C(=O)N2CCC=CC2=O)cc(OC)c1OC` [Piperlongumine, piperlongumine]: the toxicity in mice result in the series “Toxicity in mice” is “non-toxic”. Also, the IC50 is 0.1 µM in the series on BCM-2665; above 100 µM with MCF 10A (read-out: Anchorage Independent Growth IC50, 16 hrs, no sensitivity taken as 100 μM); above 100 µM in the series on MCF 10A (setting [7]); 3.7 ± 1.7 µM in the series on Stat3 phosphorylation [1]; 16.2 µM in the series on MCF-12A (setting [8]); above 100 µM with MCF-12A (setting [7]). The IC50 was 80.6 µM in the series on ZR-75-1 (setting [8]); 0.8 µM with ZR-75-1 (setting [9]); 9.2 µM in the series on MDA-MB-231 cells (read-out: Anchorage Independent Growth IC50, 16 hrs, MDA-MB-231); 0.3 µM in the series on MDA-MB-231 cells (read-out: Anchorage independent Growth IC50, 80 hrs, MDA-MB-231); 1.2 ± 1.8 µM in the series on MDA-MB-231 cells (read-out: IC50 Anchorage independent growth (MTT), MDA-MB 231, Mean ± SEM, n ≥ 2); around 100 µM in series [4]. Also, the IC50 in the series on T-47D (setting [8]) was 42 µM; in the series on T-47D (setting [9]), 0.3 µM; in the series on Hs 578T cells, 0.2 ± 0.1 µM; with Stat3 phosphorylation [6] (MDA-MB 231), 0.4 ± 0.5 µM; with Stat3 phosphorylation [6] (MDA-MB 468), 2.8 ± 2.1 µM; in the series with MC1 it was 4.2 ± 2.3 µM. Also, the IC50 worked out at 2.8 µM in the series with MDA-MB-468 cells (read-out: Anchorage Independent Growth IC50, 16 hrs, MDA-MB-468); 0.9 µM in the series on MDA-MB-468 cells (read-out: Anchorage independent Growth IC50, 80 hrs, MDA-MB-468); 4.6 ± 4.8 µM in the series with MDA-MB-468 cells (read-out: IC50 Anchorage independent growth (MTT), MDA-MB 468, Mean ± SEM, n ≥ 2); 12.9 µM in the series on Sum159PT (setting [8]); 0.8 µM in the series on Sum159PT (setting [9]); 15.5 µM in the series with MDA-MB-453 (setting [8]). For the same molecule, the IC50 in the series on MDA-MB-453 (setting [9]) turned out to be 1.7 µM; with MCF-7 (setting [8]) it was 7 µM; in the series on MCF-7 (setting [9]), 3.6 µM. In series [2], the “reduction of tumor weight” value is recorded as above 50%. Besides, in the series with Stat3-regulated genes [3], the “reduction of β-actin-normalized BcL-xL mRNA in tumors” value is on record as ~ 50%. Besides, the “reduction of β-actin-normalized Survivin mRNA in tumors” value in the series with Stat3-regulated genes [3] was ~ 50%. For the same molecule, in the series on Stat3-regulated genes [5], the “increase of FAS (CD95) mRNA” value was “two fold”. Moreover, the “increase of caspase 3 cleavage compared to earlier time points” value with cleaved caspase 3 is reported as ~ 12 fold. The “effect on levels of total Stat3 or pStat1, pStat5 and total Stat1” value in the series on Stat3 phosphorylation [6] (MDA-MB-231 and MDA-MB-468 (pStat1, pStat5, total Stat1 in MDA-MB-468)) is “without substantially affecting”. For the same molecule, the “reduction of pStat3 levels at 15 min” value with Stat3 phosphorylation [6] (MDA-MB-468, PL 30 μM) is on record as above 50%. In addition, in the series on Stat3 phosphorylation [6] (MDA-MB-468, PL 30 μM), the “time of maximal reduction of pStat3” value is at most 30 min. For the same molecule, in the series with Stat3 phosphorylation [6] (Sum159PT xenograft-derived GFP+ cells, increasing doses of PL), the “pStat3 levels in the GFP+ cells” value is on record as “decreased”. For the same molecule, the “mammosphere formation by GFP+ cells” value with GFP+ SUM159PT cells was “completely inhibited”. For the same molecule, the spheroid colony formation result with MEF/GFP-Stat3α cells is recorded as “completely abrogating”.

In the case of `O=C1C=CC(=O)c2c1ccc1c2ccc2ccccc21` [chrysene 1,4 quinone], the IC50 on GFP-Stat3α was 10 µM.
